Measurements from ChEMBL document CHEMBL1133679, “Synthesis and cytotoxicity of 4-amino-5-oxopyrido[2,3-d]pyrimidine nucleosides” (J Med Chem, 2000).

Tests used:
Type in all cases: functional, cell-based
[1] = Cytotoxicity that caused a 50% reduction in absorbance at 490 nm in human prostate cancer HTB-81 cells using MTS assay.
How it was run: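 DU-145 (HTB-81) prostate cancer cells were grown in MEM with 10% fetal bovine serum and 2 mM L-glutamine. They were plated at 4×10^3 per well and treated at 0.78–100 μM from 100 mM DMSO stocks diluted in medium, with a 1% DMSO control. MTS read at 490 nm after 72 h. EC50 is the 50% absorbance drop versus untreated cells.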

[2] = Cytotoxicity that caused a 50% reduction in absorbance at 490 nm in normal human fibroblast (NHF) cells using MTS assay.
How it was run: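 Normal human dermal fibroblasts were cultivated in FGM medium and seeded at 4×10^3 cells per well. Exposure was 0.78–100 μM, diluted in medium from 100 mM DMSO stocks, with a 1% DMSO control. Formazan absorbance at 490 nm was measured by MTS after 72 h. EC50 is the concentration halving absorbance relative to untreated cells.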

[3] = system: B16; assay: Cytotoxicity that caused a 50% reduction in absorbance at 490 nm in B16 mouse melanoma cells using MTS assay.
How it was run: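 Compounds taken from 100 mM DMSO stocks and diluted in culture medium. Cells seeded at 4×10^3 per well and exposed to 0.78–100 μM. A 1% DMSO control was run in parallel. MTS reagent added after 72 h and formazan read at 490 nm. EC50 is the concentration giving 50% absorbance reduction versus untreated cells.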

Q: Which results are given for `C#C[C@]1(O)[C@@H](CO)OC(n2ccc(=O)c3c(N)ncnc32)[C@@H]1O` (stereo partly specified)?
A: EC50 ([1]; Homo sapiens, HTB-81): > 100 µM; EC50 ([2]; Homo sapiens): > 100 µM; EC50 ([3]; Mus musculus, B16): > 100 µM

Q: For `Nc1ncnc2c1c(=O)ccn2[C@@H]1O[C@H](CO)C[C@H]1O`, which EC50 ([1]; Homo sapiens, HTB-81) is on record?
A: 2.6 µM

Q: And the EC50 ([2]; Homo sapiens)?
A: 9.5 µM

Q: What about the EC50 ([3]; Mus musculus, B16) of the same compound?
A: 19 µM

Q: For `C=C[C@]1(CO)OC(n2ccc(=O)c3c(N)ncnc32)[C@H](O)[C@@H]1O` (stereo partly specified), which EC50 ([1]; Homo sapiens, HTB-81) is on record?
A: 34.2 µM

Q: What about the EC50 ([2]; Homo sapiens) of the same compound?
A: 76.8 µM

Q: And the EC50 ([3]; Mus musculus, B16)?
A: 99.7 µM

Q: Which results are given for `C[C@]1(CO)OC(n2ccc(=O)c3c(N)ncnc32)[C@H](O)[C@@H]1O` (stereo partly specified)?
A: EC50 ([1]; Homo sapiens, HTB-81): 19.7 µM; EC50 ([2]; Homo sapiens): 29.9 µM; EC50 ([3]; Mus musculus, B16): 55.5 µM

Q: Which EC50 ([1]; htb-81) does the source give for `Nc1ncnc2c1c(=O)ccn2[C@@H]1O[C@H](CO)[C@@H](O)[C@H]1O` (stereo in doubt; 1b-L) here?
A: > 100 µM

Q: And the EC50 [2]?
A: > 100 µM

Q: And the EC50 ([3]; b16)?
A: > 100 µM

Q: With `Nc1ncnc2c1c(=O)ccn2[C@H]1C[C@H](O)[C@@H](CO)O1` as the compound, how does the EC50 ([1]; Homo sapiens, HTB-81) read?
A: 3.9 µM

Q: And the EC50 ([2]; Homo sapiens)?
A: 5 µM

Q: What about the EC50 ([3]; Mus musculus, B16) of the same compound?
A: 11.3 µM

Q: For `Nc1ncnc2c1c(=O)ccn2C1O[C@H](CO)[C@@H](O)[C@@H]1O` (stereo partly specified), which EC50 ([1]; Homo sapiens, HTB-81) is on record?
A: 21.9 µM

Q: What about the EC50 ([2]; Homo sapiens) of the same compound?
A: 23.2 µM

Q: And the EC50 ([3]; Mus musculus, B16)?
A: 33.2 µM

Q: For `Nc1ncnc2c1c(=O)ccn2C1CCC(CO)O1` (stereo unspecified), which EC50 ([1]; Homo sapiens, HTB-81) is on record?
A: 43.3 µM

Q: And the EC50 ([2]; Homo sapiens)?
A: 60.5 µM

Q: What about the EC50 ([3]; Mus musculus, B16) of the same compound?
A: 47.1 µM

Q: For `C=CC[C@@H](O)[C@H]1OC(n2ccc(=O)c3c(N)ncnc32)[C@H](O)[C@@H]1O` (stereo partly specified), which EC50 ([1]; Homo sapiens, HTB-81) is on record?
A: 35.3 µM

Q: What about the EC50 ([2]; Homo sapiens) of the same compound?
A: 72 µM

Q: What about the EC50 ([3]; Mus musculus, B16) of the same compound?
A: 66.3 µM

Q: With `Nc1ncnc2c1c(=O)ccn2C1O[C@H](CO)[C@H](O)[C@H]1O` (stereo partly specified) as the compound, how does the EC50 ([1]; Homo sapiens, HTB-81) read?
A: 0.73 µM

Q: What about the EC50 ([2]; Homo sapiens) of the same compound?
A: 20.7 µM

Q: And the EC50 ([3]; Mus musculus, B16)?
A: 5.9 µM

Q: Which results are given for `C[C@]1(O)C(n2ccc(=O)c3c(N)ncnc32)O[C@H](CO)[C@H]1O` (stereo partly specified)?
A: EC50 ([1]; Homo sapiens, HTB-81): 46.7 µM; EC50 ([2]; Homo sapiens): > 100 µM; EC50 ([3]; Mus musculus, B16): 85.5 µM

Q: With `C[C@@H](O)[C@H]1O[C@@H](n2ccc(=O)c3c(N)ncnc32)[C@H](O)[C@@H]1O.C[C@H](O)[C@H]1O[C@@H](n2ccc(=O)c3c(N)ncnc32)[C@H](O)[C@@H]1O` as the compound, how does the EC50 ([1]; Homo sapiens, HTB-81) read?
A: 10 µM

Q: What about the EC50 ([2]; Homo sapiens) of the same compound?
A: 16.5 µM

Q: And the EC50 ([3]; Mus musculus, B16)?
A: 18.3 µM

Q: Which EC50 ([1]; Homo sapiens, HTB-81) does the source give for `N=c1ncn(C2O[C@H](CO)[C@@H](O)[C@H]2O)c2nccc(O)c12` (stereo partly specified) here?
A: 7.3 µM

Q: What about the EC50 ([2]; Homo sapiens) of the same compound?
A: 7.3 µM

Q: With `CC[C@@H](O)[C@H]1O[C@@H](n2ccc(=O)c3c(N)ncnc32)[C@H](O)[C@@H]1O.CC[C@H](O)[C@H]1O[C@@H](n2ccc(=O)c3c(N)ncnc32)[C@H](O)[C@@H]1O` (mixture of isomers) as the compound, how does the EC50 ([1]; Homo sapiens, HTB-81) read?
A: 17.3 µM

Q: What about the EC50 ([2]; Homo sapiens) of the same compound?
A: 18.9 µM

Q: What about the EC50 ([3]; Mus musculus, B16) of the same compound?
A: 16.3 µM

Q: For `Nc1ncnc2nccc(O)c12`, which EC50 ([1]; Homo sapiens, HTB-81) is on record?
A: > 100 µM

Q: And the EC50 ([2]; Homo sapiens)?
A: > 100 µM

Q: And the EC50 ([3]; Mus musculus, B16)?
A: > 100 µM

Q: With `C[C@@]1(O)[C@@H](CO)OC(n2ccc(=O)c3c(N)ncnc32)[C@@H]1O` (stereo partly specified) as the compound, how does the EC50 ([1]; Homo sapiens, HTB-81) read?
A: 4.44 µM

Q: What about the EC50 ([2]; Homo sapiens) of the same compound?
A: 10.4 µM

Q: And the EC50 ([3]; Mus musculus, B16)?
A: 31.6 µM

Q: Which EC50 ([1]; Homo sapiens, HTB-81) does the source give for `Nc1ncnc2c1c(=O)ccn2[C@H]1C[C@@H](O)[C@@H](CO)O1` here?
A: 26.6 µM

Q: What about the EC50 ([2]; Homo sapiens) of the same compound?
A: 38.9 µM

Q: What about the EC50 ([3]; Mus musculus, B16) of the same compound?
A: 68.9 µM

Q: For `N=c1ncn(C2OC(CO)[C@@H](O)[C@@H]2O)c2nccc(O)c12` (stereo partly specified), which EC50 ([1]; Homo sapiens, HTB-81) is on record?
A: > 100 µM

Q: What about the EC50 ([2]; Homo sapiens) of the same compound?
A: > 100 µM

Q: And the EC50 ([3]; Mus musculus, B16)?
A: > 100 µM

Q: With `C#C[C@@]1(O)[C@@H](CO)OC(n2ccc(=O)c3c(N)ncnc32)[C@@H]1O` (stereo partly specified) as the compound, how does the EC50 ([1]; Homo sapiens, HTB-81) read?
A: 0.68 µM

Q: What about the EC50 ([2]; Homo sapiens) of the same compound?
A: 6.45 µM

Q: What about the EC50 ([3]; Mus musculus, B16) of the same compound?
A: 2.48 µM

Q: What does the source list for `C#C[C@@H](O)[C@H]1O[C@@H](n2ccc(=O)c3c(N)ncnc32)[C@H](O)[C@@H]1O.C#C[C@H](O)[C@H]1O[C@@H](n2ccc(=O)c3c(N)ncnc32)[C@H](O)[C@@H]1O` (mixture of isomers)?
A: EC50 ([1]; Homo sapiens, HTB-81): 6.1 µM; EC50 ([2]; Homo sapiens): 15.3 µM; EC50 ([3]; Mus musculus, B16): 17.2 µM

Q: For `COc1cccc2c1C(=O)c1c(O)c3c(c(O)c1C2=O)C[C@@](O)(C(C)=O)C[C@@H]3O[C@H]1C[C@H](N)[C@H](O)[C@H](C)O1` [DAUNORUBICIN], which EC50 ([1]; Homo sapiens, HTB-81) is on record?
A: 0.058 µM

Q: And the EC50 ([2]; Homo sapiens)?
A: 0.22 µM

Q: And the EC50 ([3]; Mus musculus, B16)?
A: 0.16 µM

Q: Which results are given for `N#Cc1cn([C@@H]2O[C@H](CO)[C@@H](O)[C@H]2O)c2ncnc(N)c12` [TOYOCAMYCIN]?
A: EC50 ([1]; Homo sapiens, HTB-81): 0.012 µM; EC50 ([2]; Homo sapiens): 0.004 µM; EC50 ([3]; Mus musculus, B16): 0.005 µM

Q: For `C=C1[C@H](n2ccc(=O)c3c(N)ncnc32)O[C@H](CO)[C@H]1O`, which EC50 ([1]; Homo sapiens, HTB-81) is on record?
A: > 100 µM

Q: And the EC50 ([2]; Homo sapiens)?
A: > 100 µM

Q: And the EC50 ([3]; Mus musculus, B16)?
A: > 100 µM

Q: Which results are given for `CC[C@]1(CO)OC(n2ccc(=O)c3c(N)ncnc32)[C@H](O)[C@@H]1O` (stereo partly specified)?
A: EC50 ([1]; Homo sapiens, HTB-81): 36.7 µM; EC50 ([2]; Homo sapiens): 65.1 µM; EC50 ([3]; Mus musculus, B16): 96 µM

Q: For `Nc1ncnc2c1c(=O)ccn2[C@@H]1O[C@H](CO)[C@@H](O)[C@H]1O` (stereo in doubt; 1b), which EC50 ([1]; htb-81) is on record?
A: 0.06 µM

Q: What about the EC50 [2] of the same compound?
A: 0.08 µM

Q: And the EC50 ([3]; b16)?
A: 0.06 µM

Q: With `C#C[C@]1(O)C(n2ccc(=O)c3c(N)ncnc32)O[C@H](CO)[C@H]1O` (stereo partly specified) as the compound, how does the EC50 ([1]; Homo sapiens, HTB-81) read?
A: 29.3 µM

Q: What about the EC50 ([2]; Homo sapiens) of the same compound?
A: 65.1 µM

Q: And the EC50 ([3]; Mus musculus, B16)?
A: 81 µM

Q: What does the source list for `CCC[C@@H](O)[C@H]1OC(n2ccc(=O)c3c(N)ncnc32)[C@H](O)[C@@H]1O` (stereo partly specified)?
A: EC50 ([1]; Homo sapiens, HTB-81): 20.4 µM; EC50 ([2]; Homo sapiens): 41.1 µM; EC50 ([3]; Mus musculus, B16): 51.6 µM

Q: With `Nc1ncnc2c1c(=O)ccn2[C@@H]1OC(CO)(CO)[C@@H](O)[C@H]1O` as the compound, how does the EC50 ([1]; Homo sapiens, HTB-81) read?
A: > 100 µM

Q: What about the EC50 ([2]; Homo sapiens) of the same compound?
A: > 100 µM

Q: What about the EC50 ([3]; Mus musculus, B16) of the same compound?
A: > 100 µM

Q: For `C=C1[C@@H](O)[C@H](n2ccc(=O)c3c(N)ncnc32)O[C@@H]1CO`, which EC50 ([1]; Homo sapiens, HTB-81) is on record?
A: 31.1 µM

Q: What about the EC50 ([2]; Homo sapiens) of the same compound?
A: 41.1 µM

Q: And the EC50 ([3]; Mus musculus, B16)?
A: 60.5 µM
